Measured values pooled from the literature.
Protocols differ between the studies behind these lines.
Target: Cyclin-dependent kinase 15 (CDK15, Homo sapiens, UniProt Q96Q40)

Compound | test | setting | remaining binding [%]
O=C(c1ccc(Nc2nccc(-c3cc4ccccc4s3)n2)cc1)N1CCC(N2CCCC2)CC1 | binding, competition with immobilised ligand | 1 µM | 100
Cn1nc(C(=O)NCc2ccc(C(=O)O)cc2)cc1-c1ccc2[nH]ccc2c1 | cell-free assay, competition with immobilised ligand | 0.1 µM | 95
c1cncc(-c2cccc(Nc3nccc(NC4CCCCC4)n3)c2)c1 | binding, competition with immobilised ligand | 10 µM | 76
O=C(Nc1c[nH]nc1C(=O)NC1CCNCC1)c1cc(F)cc(F)c1 | binding, competition with immobilised ligand | 1 µM | 79
O=C(c1ccc(Nc2ncc(Cl)c(-c3ccc(Cl)s3)n2)cc1)N1CCC(N2CCCC2)CC1 | binding, competition with immobilised ligand | 1 µM | 43
CNC(=O)[C@@H]1CC[C@@H](n2c(-c3ccc4cnccc4c3)nc3ccc(C(=O)NCc4cccc(C(N)=O)c4)cc32)C1 | binding, competition with immobilised ligand | 1 µM | 100
C=CC(=O)N1CCC(C(=O)NCC(=O)N2CCN(c3nc(-c4cnc(N)nc4C(F)F)nc(N4CCOCC4)n3)CC2)CC1 | binding, competition with immobilised ligand | 1 µM | 100
FC(F)(F)Oc1cccc(-c2cnc3ccc(-c4ccncc4)nn23)c1 | cell-free assay, competition with immobilised ligand | 5 µM | 63
Cc1nc(Cc2cccc(C(F)(F)F)c2)sc1-c1ccc(C(N)=O)nc1 | cell-free assay, competition with immobilised ligand | 1 µM | 86
Cc1cnc(Nc2ccc(C(=O)N3CCC(N4CCCC4)CC3)cc2)nc1-c1cc2ccccc2s1 | binding, competition with immobilised ligand | 1 µM | 99
CN(c1nccc(-c2cnn3ncccc23)n1)C1CC1 | binding | 1 µM | 100
CCS(=O)(=O)c1cc2cc(C[C@@](O)(CC(C)(C)c3ccc(F)cc3C(N)=O)C(F)(F)F)[nH]c2cn1 | cell-free assay, competition with immobilised ligand | 1 µM | 59
CC1CCCN1c1nccc(-c2cnn3ncccc23)n1 (stereo not shown) | binding | 1 µM | 100
CN(C)CC#Cc1ccc(OCCCc2sc(N3CCc4cccc(C(=O)Nc5nc6ccccc6s5)c4C3)nc2C(=O)O)c(F)c1 | cell-free assay, competition with immobilised ligand | 1 µM | 100
N[C@@H]1CCN(c2nccc(-c3cnn4ncccc34)n2)C1 | binding | 1 µM | 100
COc1ncc2cc3ccccc3nc2c1C#N | cell-free assay, competition with immobilised ligand | 5 µM | 99
CN(C)c1nccc(-c2cnc3ncccn23)n1 | binding | 1 µM | 83
C[C@@H](c1ccc(-n2cnc3c(N)ncnc32)cc1)N1CCc2nn(C)c(Cc3ccccc3)c2C1=O | binding, competition with immobilised ligand | 0.1 µM | 86
C[C@@H]1CN(c2cc(-c3nn(C)c4ccc(OC5(C)CC5)cc34)ncn2)C[C@H](C)O1 | cell-free assay, competition with immobilised ligand | 1 µM | 84
CN(C)c1ncc(F)c(-c2cnn3ncccc23)n1 | binding | 1 µM | 100
O=C(NCCCC1CCCCC1)c1ccc(CNC(=O)c2cnn(-c3ccccc3)c2C(F)(F)F)cc1 | cell-free assay, competition with immobilised ligand | 0.1 µM | 77
F[C@@H]1CCN(c2nccc(-c3cnn4ncccc34)n2)C1 | binding | 1 µM | 100
